Data: ChEMBL document CHEMBL1122112, “Imidodisulfamides. 1. A novel class of antagonists of slow-reacting substance of anaphylaxis” (1982)

Species: Cavia porcellus
Assay: Percent inhibition of slow reacting substance of anaphylaxis (SRS-A) induced contractions of isolated guinea pig ileum at 5 uM concentration.
Format: functional
In short: (§1)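 Ileum segments proximal to Peyer's patch from male albino Hartley guinea pigs (400-600 g), in modified Tyrode's at 37.5 °C gassed with 95% O2-5% CO2. Isometric contractions recorded. Partially purified guinea pig SRS-A applied at a level giving 60-80% of maximal contraction until responses are reproducible, then reapplied after incubation with compound. Controls receive vehicle. Inhibition is the mean % change in treated tissue minus the mean % change in controls. FPL-55712 serves as reference.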

| SMILES | inhibition at 5 µM |
| --- | --- |
| CCCCc1ccc(NS(=O)(=O)NS(=O)(=O)Nc2ccc(CCCC)cc2)cc1 | 5% |
| CCOC(=O)c1ccc(NS(=O)(=O)NS(=O)(=O)Nc2ccc(C(=O)OCC)cc2)cc1 | -5% |
| O=S(=O)(NCCc1cccc(SC(F)(F)F)c1)NS(=O)(=O)NCCc1cccc(SC(F)(F)F)c1 | -6% |

Species: Cavia porcellus
Assay: Percent inhibition of slow reacting substance of anaphylaxis (SRS-A) induced contractions of isolated guinea pig ileum at 50 uM concentration.
Format: functional
In short: as §1

| SMILES | inhibition at 50 µM |
| --- | --- |
| COc1ccccc1CCNS(=O)(=O)NS(=O)(=O)NCCc1ccccc1OC | 0.2% |
| O=S(=O)(Nc1ccc(Br)cc1)NS(=O)(=O)Nc1ccc(Br)cc1 | 47% |
| O=S(=O)(Nc1cccc(Cl)c1)NS(=O)(=O)Nc1cccc(Cl)c1 | 16% |
| O=S(=O)(Nc1cccc(F)c1)NS(=O)(=O)Nc1cccc(F)c1 | 10% |
| O=[N+]([O-])c1ccc(CCNS(=O)(=O)NS(=O)(=O)NCCc2ccc([N+](=O)[O-])cc2)cc1 | 19% |
| O=S(=O)(Nc1cccc(C(F)(F)F)c1)NS(=O)(=O)Nc1cccc(C(F)(F)F)c1 | 34% |
| O=S(=O)(NCCc1cccc(C(F)(F)F)c1)NS(=O)(=O)NCCc1cccc(C(F)(F)F)c1 | 32% |
| O=S(=O)(Nc1ccc(F)cc1)NS(=O)(=O)Nc1ccc(F)cc1 | 1% |
| O=S(=O)(NCCc1cccc(Cl)c1)NS(=O)(=O)NCCc1cccc(Cl)c1 | 16% |
| COc1cccc(CCNS(=O)(=O)NS(=O)(=O)NCCc2cccc(OC)c2)c1 | 9% |
| O=S(=O)(NCCc1ccc(Br)cc1)NS(=O)(=O)NCCc1ccc(Br)cc1 | 72% |
| Cc1cccc(NS(=O)(=O)NS(=O)(=O)Nc2cccc(C)c2)c1 | 13% |
| CSc1cccc(NS(=O)(=O)NS(=O)(=O)Nc2cccc(SC)c2)c1 | 12% |
| Cc1ccc(CCNS(=O)(=O)NS(=O)(=O)NCCc2ccc(C)cc2)cc1 | 1% |
| O=S(=O)(NCCc1ccc(O)cc1)NS(=O)(=O)NCCc1ccc(O)cc1 | 7% |
| O=S(=O)(Nc1cccc(Br)c1)NS(=O)(=O)Nc1cccc(Br)c1 | 38% |
| N#Cc1ccc(NS(=O)(=O)NS(=O)(=O)Nc2ccc(C#N)cc2)cc1 | -8% |
| CC(=O)c1ccc(NS(=O)(=O)NS(=O)(=O)Nc2ccc(C(C)=O)cc2)cc1 | -11% |
| O=S(=O)(Nc1ccc(C(F)(F)F)cc1)NS(=O)(=O)Nc1ccc(C(F)(F)F)cc1 | 86% |
| COc1ccc(CCNS(=O)(=O)NS(=O)(=O)NCCc2ccc(OC)cc2)cc1 | 18% |
| O=S(=O)(Nc1ccc(Cl)cc1)NS(=O)(=O)Nc1ccc(Cl)cc1 | -2% |

Species: Cavia porcellus
Assay: Percent inhibition of slow reacting substance of anaphylaxis (SRS-A) induced contractions of isolated guinea pig ileum at 20 uM concentration.
Format: functional
In short: as §1

| SMILES | inhibition at 20 µM |
| --- | --- |
| O=S(=O)(NCCCc1ccccc1)NS(=O)(=O)NCCCc1ccccc1 | 15% |
| O=S(=O)(NCCc1ccccc1)NS(=O)(=O)NCCc1ccccc1 | 7% |
| O=S(=O)(Nc1ccccc1)NS(=O)(=O)Nc1ccccc1 | 6% |
| O=S(=O)(NCCc1ccc(Cl)cc1)NS(=O)(=O)NCCc1ccc(Cl)cc1 | 62% |

Species: Cavia porcellus
Assay: Percent inhibition of slow reacting substance of anaphylaxis (SRS-A) induced contractions of isolated guinea pig ileum at 10 uM concentration.
Format: functional
In short: as §1

| SMILES | inhibition at 10 µM |
| --- | --- |
| O=S(=O)(NCc1ccccc1)NS(=O)(=O)NCc1ccccc1 | 0.2% |
| O=S(=O)(NCCCCc1ccccc1)NS(=O)(=O)NCCCCc1ccccc1 | 40% |
| O=S(=O)(NCCCCc1ccc(Cl)cc1)NS(=O)(=O)NCCCCc1ccc(Cl)cc1 | 22% |
| O=S(=O)(NCCCCCc1ccccc1)NS(=O)(=O)NCCCCCc1ccccc1 | 8% |
| O=S(=O)(NCCc1ccc(Cl)c(Cl)c1)NS(=O)(=O)NCCc1ccc(Cl)c(Cl)c1 | 43% |
| O=S(=O)(Nc1ccc(C(F)(F)F)cc1)NS(=O)(=O)Nc1ccc(C(F)(F)F)cc1 | 24% |
| O=S(=O)(NCCCCCCc1ccccc1)NS(=O)(=O)NCCCCCCc1ccccc1 | 15% |
| O=S(=O)(NCCc1ccccc1Cl)NS(=O)(=O)NCCc1ccccc1Cl | 8% |
